Inhibition and IC50 data for 20 compounds are collected here from ChEMBL document CHEMBL1177738, “Thiodiketopiperazines produced by the endophytic fungus Epicoccum nigrum” (J Nat Prod, 2010).

pIC50: −log10 of the molar value. Calls of active or inactive are those of the source. The rule behind the calls is not given here.

The test system of one experiment is HCT-8. As to the kind of experiment: Cytotoxicity against human HCT8 cells. It counts as functional, cell-based. The method in brief: (§1)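 Cytotoxicity against a panel of six human tumor lines (A549, Bel-7402, BGC-823, HCT-8, HCT-116, A2780) was measured in vitro by MTT assay.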
In another experiment the test system is BGC-823. In words: Cytotoxicity against human BGC823 cells. The class given is functional, cell-based. The method in brief: as §1
In a further experiment the test system is Bel-7402. In words: Cytotoxicity against human Bel7402 cells. The class given is functional, cell-based. The method in brief: as §1
Another experiment deals with A549. As to the kind of experiment: Cytotoxicity against human A549 cells. It counts as functional, cell-based. The method in brief: as §1
The subject of the next experiment is A2780. In words: Cytotoxicity against human A2780 cells. It counts as functional, cell-based. The method in brief: as §1
Another experiment has as its system HCT-116. In words: Cytotoxicity against human HCT116 cells. It counts as functional, cell-based. The method in brief: as §1
The nature of experiment [1]: Antiinflammatory activity in rat PMNC assessed as inhibition of platelet-activating factor-induced beta-glucuronidase release. It counts as functional. The method in brief: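 In vitro assay on rat polymorphonuclear leukocytes stimulated with platelet-activating factor; β-glucuronidase release was measured, with a positive control run alongside. Inhibitory potency is reported as IC50 in µM.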

A word on the pIC50: it is the negative decadic logarithm of the IC50, by convention in mol/L.

`CS[C@@]12C[C@H]3C(=O)C=C[C@H](O)[C@H]3N1C(=O)[C@]1(SC)C[C@H]3C(=O)CC[C@H](O)[C@H]3N1C2=O`: the inhibition result in the experiment on HCT-8, in the experiment with BGC-823, with Bel-7402, in the experiment on A549, in the experiment with A2780 and with HCT-116 was “inactive” in each case.

Consider `O=C1C[C@H]2S[C@@]34C[C@@H]1[C@@H]([C@H]2O)N3C(=O)[C@@]12C[C@H]3C(=O)[C@@H](S1)[C@H](O)[C@H](O)[C@H]3N2C4=O` [EPICOCCIN E], for which the inhibition result with HCT-8, in the experiment with BGC-823, with Bel-7402, in the experiment with A549, in the experiment on A2780 and in the experiment with HCT-116 was “inactive” each time. In addition, in experiment [1], the pIC50 was 5.70.

With `CS[C@@]12CC3=CC=C[C@H](O)[C@H]3N1C(=O)[C@]13C[C@@]4(O)[C@H](C=C[C@H](O)[C@H]4N1C2=O)S3`, the inhibition result with HCT-8, in the experiment on BGC-823, in the experiment on Bel-7402, in the experiment on A549, in the experiment on A2780 and with HCT-116 was “inactive” each time.

For `CS[C@@]12C[C@H]3C(=O)CC[C@H](O)[C@H]3N1C(=O)[C@@]13C[C@H]4C(=O)C[C@@H](S1)[C@H](O)[C@H]4N3C2=O`, the inhibition result in the experiment with HCT-8, in the experiment on BGC-823, with Bel-7402, in the experiment on A549, in the experiment with A2780 and in the experiment with HCT-116 was “inactive” each time.

In the case of `O=C1CC[C@H](O)[C@H]2[C@H]1C[C@@]13SS[C@]4(C[C@H]5[C@@H]([C@@H](O)CC[C@@H]5O)N4C1=O)C(=O)N23`, the inhibition entry in the experiment with HCT-8, in the experiment with BGC-823, in the experiment on Bel-7402, in the experiment on A549, with A2780 and in the experiment on HCT-116 was “inactive” throughout.

Turning to `O=C1C[C@H]2SS[C@@]34C[C@@H]1[C@@H]([C@H]2O)N3C(=O)[C@]12C[C@H]3C(=O)[C@H](C[C@H](O)[C@H]3N1C4=O)S2`, the inhibition entry in the experiment on HCT-8, in the experiment on BGC-823, in the experiment with Bel-7402, with A549, with A2780 and in the experiment with HCT-116 was “inactive” throughout.

Turning to `O=C1N[C@@H](Cc2ccccc2)C(=O)N[C@H]1Cc1ccccc1`, the inhibition entry in the experiment with HCT-8, in the experiment on BGC-823, with Bel-7402, in the experiment on A549, in the experiment with A2780 and in the experiment on HCT-116 was “inactive” throughout.

As to `CS[C@@]12C[C@H]3C(=O)CC[C@H](O)[C@H]3N1C(=O)[C@]1(SC)C[C@H]3C(=O)CC[C@H](O)[C@H]3N1C2=O` [EPICOCCIN G], the inhibition entry with HCT-8, with BGC-823, in the experiment with Bel-7402, in the experiment on A549, in the experiment on A2780 and in the experiment with HCT-116 was “inactive” throughout. Also, the pIC50 in experiment [1] is 5.51.

In the case of `CS[C@@]12C[C@H]3[C@@H]([C@@H](O)CC[C@@H]3O)N1C(=O)[C@]1(SC)C[C@H]3[C@@H]([C@@H](O)CC[C@@H]3O)N1C2=O`, the inhibition result with HCT-8, in the experiment on BGC-823, with Bel-7402, in the experiment on A549, in the experiment with A2780 and in the experiment on HCT-116 was “inactive” each time.

With `CS[C@@]12C[C@H]3C(=O)C[C@H](O)[C@H](O)[C@H]3N1C(=O)[C@@]13C[C@H]4C(=O)C[C@@H](SS1)[C@H](O)[C@H]4N3C2=O`, the inhibition entry with HCT-8, in the experiment on BGC-823, in the experiment on Bel-7402, in the experiment on A549, in the experiment on A2780 and in the experiment with HCT-116 was “inactive” in each case.

Consider `C[C@@H]1C(=O)O[C@H]2[C@H](O)[C@@]34[C@H]5C[C@@H](C(C)(C)C)[C@]36[C@@H](OC(=O)[C@@H]6O)O[C@@]4(C(=O)O5)[C@@]12O` [GINKOLIDE B], for which the negative logarithm of the IC50 (pIC50) in experiment [1] was 5.63.

On to `O=C1C[C@@H]2SS[C@@]34C[C@@H]1[C@@H]([C@H]2O)N3C(=O)[C@@]12C[C@H]3C(=O)C[C@H](SS1)[C@H](O)[C@H]3N2C4=O`, for which the inhibition result in the experiment on HCT-8, in the experiment on BGC-823, with Bel-7402, with A549, with A2780 and in the experiment with HCT-116 was “inactive” in each case.

Turning to `O=C1C[C@@H]2SS[C@@]34C[C@@H]1[C@@H]([C@H]2O)N3C(=O)[C@@]12C[C@H]3C(=O)[C@H](S1)[C@H](O)[C@H](O)[C@H]3N2C4=O`, the inhibition entry with HCT-8, in the experiment with BGC-823, in the experiment on Bel-7402, with A549, with A2780 and with HCT-116 was “inactive” throughout.

As for `CCO[C@@H]1[C@H](O)[C@@H]2[C@H]3C[C@@]4(S[C@@H]1C3=O)C(=O)N1[C@@H]3[C@@H](O)[C@H]5CC(=O)[C@@H]3C[C@@]1(SS5)C(=O)N24` [EPICOCCIN S], the inhibition entry in the experiment with HCT-8, in the experiment on BGC-823, in the experiment on Bel-7402, in the experiment on A549, in the experiment with A2780 and in the experiment with HCT-116 was “inactive” throughout. In experiment [1], the pIC50 was 5.31.

In the case of `CS[C@@]12C[C@H]3[C@@H]([C@@H](O)CC[C@@H]3O)N1C(=O)[C@@]13C[C@H]4C(=O)C[C@@H](S1)[C@H](O)[C@H]4N3C2=O`, the inhibition entry in the experiment on HCT-8, with BGC-823, in the experiment on Bel-7402, in the experiment on A549, in the experiment with A2780 and with HCT-116 was “inactive” throughout.

For the compound `CS[C@@]12C[C@H]3C(=O)CC[C@H](O)[C@H]3N1C(=O)[C@@]13C[C@H]4C(=O)C[C@@H](SS1)[C@H](O)[C@H]4N3C2=O` [EPICOCCIN M], the inhibition result in the experiment with HCT-8, with BGC-823, with Bel-7402, in the experiment with A549, with A2780 and in the experiment on HCT-116 was “inactive” throughout. Also, the pIC50 in experiment [1] was 5.38.

For `O=C1C[C@H]2SS[C@@]34C[C@@H]1[C@@H]([C@H]2O)N3C(=O)[C@@]12C[C@H]3C(=O)C[C@@H](S1)[C@H](O)[C@H]3N2C4=O`, the inhibition entry in the experiment with HCT-8, with BGC-823, in the experiment on Bel-7402, with A549, with A2780 and in the experiment with HCT-116 was “inactive” in each case.

For `O=C1C[C@H]2SS[C@@]34C[C@@H]1[C@@H]([C@H]2O)N3C(=O)[C@@]12C[C@H]3C(=O)[C@@H](S1)[C@@H](O)[C@H](O)[C@H]3N2C4=O`, the inhibition result in the experiment on HCT-8, in the experiment with BGC-823, with Bel-7402, with A549, in the experiment on A2780 and in the experiment with HCT-116 was “inactive” each time.

Take `O=C1N2[C@H]3[C@H](C[C@]24SS[C@]12C[C@H]1[C@@H]([C@@H](O)CC[C@@H]1O)N2C4=O)[C@@H](O)CC[C@@H]3O`: the inhibition entry in the experiment on HCT-8, in the experiment on BGC-823, with Bel-7402, in the experiment on A549, with A2780 and in the experiment on HCT-116 was “inactive” throughout.

Consider `CS[C@@]12C[C@H]3C(=O)CC[C@H](O)[C@H]3N1C(=O)[C@]1(SC)C[C@H]3[C@@H]([C@@H](O)CC[C@@H]3O)N1C2=O`, for which the inhibition entry with HCT-8, in the experiment with BGC-823, in the experiment on Bel-7402, in the experiment on A549, in the experiment with A2780 and in the experiment on HCT-116 was “inactive” in each case.
